From ChEMBL document CHEMBL1124774, “Synthesis and biological activity of some derivatives of rifamycin P” (1990)

How the values were obtained:
Klebsiella pneumoniae = experiment: In vitro antibacterial activity of compound against Klebsiella pneumoniae ISM; format: functional
[1] = tested on: Mycobacterium scrofulaceum; experiment: In vitro activity of compound against slowly growing Mycobacterium scrofulaceum 1292; format: functional
In short: (§1)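 Medium was Middlebrook 7H10 agar with 2% glycerol and 10% OADC. Organisms from Loevenstein-Jensen slants were grown in 7H9 broth with 0.5% Tween and 10% OADC, adjusted to McFarland no. 1, and spotted with a multipoint inoculator. Sealed plates were incubated at 22, 30 or 37 °C for 4-20 days depending on strain.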

[2] = tested on: Mycobacterium scrofulaceum; experiment: In vitro activity of compound against slowly growing Mycobacterium scrofulaceum 1293; format: functional; in short: as §1
[3] = tested on: Mycobacterium scrofulaceum; experiment: In vitro activity of compound against slowly growing Mycobacterium scrofulaceum 1297; format: functional; in short: as §1
[4] = tested on: Mycobacterium scrofulaceum; experiment: In vitro activity of compound against slowly growing Mycobacterium scrofulaceum 1301; format: functional; in short: as §1
Mycobacterium xenopi [5] = experiment: In vitro activity compound against slowly growing Mycobacterium xenopi 1446; format: functional; in short: as §1
Mycobacterium xenopi [6] = experiment: In vitro activity of compound against slowly growing Mycobacterium xenopi 554; format: functional; in short: as §1
Mycobacterium xenopi [7] = experiment: In vitro activity of compound against slowl growingy Mycobacterium xenopi 555; format: functional; in short: as §1
Mycolicibacterium phlei [8] = experiment: In vitro activity of compound against rapidly growing Mycobacterium phlei 141; format: functional; in short: as §1
Mycolicibacterium phlei [9] = experiment: In vitro activity of compound against rapidly growing Mycobacterium phlei 1283; format: functional; in short: as §1
Mycolicibacterium phlei [10] = experiment: In vitro activity of compound against rapidly growing Mycobacterium phlei 1289; format: functional; in short: as §1
Mycobacterium kansasii [11] = experiment: In vitro activity compound against slowly growing Mycobacterium kansasii 1298; format: functional; in short: as §1
Mycobacterium kansasii [12] = experiment: In vitro activity of compound against slowly growing Mycobacterium kansasii 1299; format: functional; in short: as §1
Mycobacterium marinum [13] = experiment: In vitro activity of compound against slowly growing Mycobacterium marinum 1388; format: functional; in short: as §1
Mycobacterium marinum [14] = experiment: In vitro activity of compound against slowly growing Mycobacterium marinum 1390; format: functional; in short: as §1
Mycobacterium marinum [15] = experiment: In vitro activity of compound against slowly growing Mycobacterium marinum 1391; format: functional; in short: as §1
[16] = tested on: Mycolicibacterium fortuitum; experiment: In vitro activity of compound against rapidly growing Mycobacterium fortuitum 114; format: functional; in short: as §1
[17] = tested on: Mycolicibacterium fortuitum; experiment: In vitro activity of compound against rapidly growing Mycobacterium fortuitum 1285; format: functional; in short: as §1
[18] = tested on: Mycolicibacterium fortuitum; experiment: In vitro activity of compound against rapidly growing Mycobacterium fortuitum 1287; format: functional; in short: as §1
[19] = tested on: Mycolicibacterium fortuitum; experiment: In vitro activity compound against rapidly growing Mycobacterium fortuitum 1302; format: functional; in short: as §1
[20] = tested on: Mycolicibacterium fortuitum; experiment: In vitro activity of compound against rapidly growing Mycobacterium fortuitum 140; format: functional; in short: as §1
[21] = tested on: Mycolicibacterium fortuitum; experiment: In vitro activity compound against rapidly growing Mycobacterium fortuitum 1440; format: functional; in short: as §1
[22] = tested on: Mycolicibacterium fortuitum; experiment: In vitro activity of compound against rapidly growing Mycobacterium fortuitum 646; format: functional; in short: as §1
Mycobacterium gordonae [23] = experiment: In vitro activity of compound against slowly growing Mycobacterium gordonae 1294; format: functional; in short: as §1
Mycobacterium gordonae [24] = experiment: In vitro activity of compound against slowly growing Mycobacterium gordonae 1441; format: functional; in short: as §1
Mycobacterium kansasii [25] = experiment: In vitro activity compound against slowly growing Mycobacterium kansasii 1291; format: functional; in short: as §1
[26] = tested on: Mycolicibacterium flavescens; experiment: In vitro activity of compound against rapidly growing Mycobacterium flavescens 1284; format: functional; in short: as §1
[27] = tested on: Mycolicibacterium flavescens; experiment: In vitro activity of compound against rapidly growing Mycobacterium flavescens 1286; format: functional; in short: as §1
Mycobacterium marinum [28] = experiment: In vitro activity of compound against slowly growing Mycobacterium marinum 1392 h; format: functional; in short: as §1
Mycobacterium marinum [29] = experiment: In vitro activity of compound against slowly growing Mycobacterium marinum 1393; format: functional; in short: as §1
Mycobacterium marinum [30] = experiment: In vitro activity of compound against slowly growing Mycobacterium marinum 1394; format: functional; in short: as §1
Mycobacterium marinum [31] = experiment: In vitro activity of compound against slowly growing Mycobacterium marinum 1447; format: functional; in short: as §1
[32] = tested on: Mycobacterium tuberculosis; experiment: In vitro antibacterial activity of compound against Mycobacterium tuberculosis H37Rv ATCC 9660; format: functional
Mycobacterium avium = experiment: 50% inhibition of the 20 Mycobacterium (MAC) avium complex clinical isolates; format: functional
In short: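 Agar-dilution MICs, 2-fold dilutions over 128-0.0001 μg/mL, on Middlebrook 7H10 agar with 2% glycerol and 10% OADC. Organisms from Loevenstein-Jensen slants were grown in 7H9 broth with 0.5% Tween and 10% OADC, adjusted to McFarland no. 1, and spotted with a multipoint inoculator. Plates were sealed and incubated at 22, 30 or 37 °C for 4-20 days depending on strain.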

Neisseria gonorrhoeae = experiment: In vitro antibacterial activity of compound against Neisseria gonorrhoeae ISM 68/126; format: functional
Pseudomonas aeruginosa = experiment: In vitro antibacterial activity of compound against Pseudomonas aeruginosa ATCC 10145; format: functional
In short: (§2)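 Twofold microdilution MIC in Iso-Sensitest broth over 128-0.0001 µg/mL. Inoculum was 10^4 cfu/mL, with incubation at 37 °C for 18-24 h.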

Staphylococcus aureus [33] = experiment: Activity in the murine model (OS route) of Staphylococcus aureus tour septicemia; format: functional
In short: (§3)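 Male and female CD1 mice (18-22 g) were infected ip with S. aureus Tour. The challenge was set so untreated mice died within 48 h. Groups were five mice, dosed once daily for 3 days starting immediately after infection. ED50 was calculated on day 10 from the percentage surviving at each dose.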

Staphylococcus aureus [34] = experiment: Activity in the murine model (subcutaneous route) of Staphylococcus aureus tour septicemia; format: functional; conditions: sc; in short: as §3
[35] = tested on: Staphylococcus epidermidis; experiment: In vitro antibacterial activity of compound against Staphylococcus epidermidis ATCC 12228; format: functional; in short: as §2
Streptococcus pyogenes = experiment: In vitro antibacterial activity of compound against Streptococcus pyogenes C 203 SKF 13400; format: functional
In short: (§4)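 Streptococcal MICs were run by twofold microdilution in Todd-Hewitt broth over 128-0.0001 µg/mL. Inoculum was 10^4 cfu/mL, with incubation at 37 °C for 18-24 h.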

Staphylococcus aureus [36] = experiment: In vitro antibacterial activity of compound against Staphylococcus aureus Tour L 165; format: functional; in short: as §2
Streptococcus pneumoniae = experiment: In vitro antibacterial activity of compound against Streptococcus pneumoniae UC 41; format: functional; in short: as §4
Enterococcus faecalis = experiment: In vitro antibacterial activity of compound against Streptococcus faecalis ATCC 7080.; format: functional; in short: as §2
[37] = tested on: Mycolicibacterium fortuitum; experiment: In vitro activity of compound against rapidly growing Mycobacterium fortuitum 645; format: functional; in short: as §1
Haemophilus influenzae = experiment: In vitro antibacterial activity of compound against Haemophilus influenzae ATCC 19418; format: functional
Mycobacterium xenopi [38] = experiment: In vitro activity of compound against slowly growing Mycobacterium xenopi 556; format: functional; in short: as §1
Mycobacteroides chelonae = experiment: In vitro activity of compound against rapidly growing Mycobacterium chelonae 1443

COC1/C=C/OC2(C)Oc3c(C)c(O)c4c(O)c(c(C=NN5CCN(C6CCCC6)CC5)c(O)c4c3C2=O)NC(=O)/C(C)=C\C=C\C(C)C(O)C(C)C(O)C(C)C(OC(C)=O)C1C (configuration not stated)
0.125 µg/mL: MIC (Mycobacterium marinum [13]) | MIC (Mycobacterium marinum [15]) | MIC [27] | MIC (Mycobacterium marinum [28]) | MIC (Mycobacterium marinum [29]) | MIC (Mycobacterium marinum [30]) | MIC (Mycobacterium marinum [31])
32 µg/mL: MIC (Klebsiella pneumoniae) | MIC [16] | MIC [20] | MIC [21] | MIC [22] | MIC [26]
0.016 µg/mL: MIC [1] | MIC (Mycolicibacterium phlei [8])
0.5 µg/mL: MIC (Mycobacterium marinum [14]) | MIC [19] | MIC (Mycobacterium gordonae [23]) | MIC (Neisseria gonorrhoeae) | MIC (Haemophilus influenzae) | MIC (Mycobacterium xenopi [38])
0.063 µg/mL: MIC [3] | MIC (Mycolicibacterium phlei [9]) | MIC (Mycobacterium kansasii [11]) | MIC [32] | MIC [35] | MIC (Streptococcus pyogenes) | MIC (Staphylococcus aureus [36]) | MIC (Streptococcus pneumoniae)
1 µg/mL: MIC [18] | MIC (Mycobacterium gordonae [24]) | MIC50 (Mycobacterium avium)
0.18 mg/kg: ED50 (Staphylococcus aureus [34])
4 µg/mL: MIC [4] | MIC [17] | MIC (Mycobacterium kansasii [25])
> 128 µg/mL: MIC (Mycobacteroides chelonae)
0.25 µg/mL: MIC (Mycobacterium xenopi [5]) | MIC (Mycobacterium xenopi [6]) | MIC (Mycobacterium xenopi [7])
0.22 mg/kg: ED50 (Staphylococcus aureus [33])
0.032 µg/mL: MIC [2]
8 µg/mL: MIC (Pseudomonas aeruginosa)
2 µg/mL: MIC (Mycolicibacterium phlei [10]) | MIC (Mycobacterium kansasii [12]) | MIC (Enterococcus faecalis) | MIC [37]
